This is an account of results in PMC3206162 (The international journal of biochemistry & cell biology, 2011).

Where two headings read alike, the source gives them in different places. No end group written: not given here.

For data set [1], the system named is LEC. The following applies: 20 h.
For data set [2], the system named is LEC. Format: cell-based, human. The following applies: 72 h.
Data set [3] deals with HUVEC. Format: cell-based, human. Conditions: 72 h.
For data set [4], the system named is LEC. Put plainly: RTCA E-plate LEC adhesion assay. Format: cell-based, human. The following applies: read-out: IC50 LEC adhesion; cell index at 1 h; 100, 33, 11, 3.7, 1.2μM. In a few lines:
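LEC seeded at 25,000 cells/well in EGM-2MV medium onto E-plate wells already holding peptide, so the cells dilute the peptide to its final concentration. Plate equilibrated 30 min at room temperature, then loaded into the RTCA system. Cell index analysed at 1 h as the adhesion read-out.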

Data set [5] concerns MEC. Format: cell-based, human. Conditions: 72 h.
For data set [6], the system named is HUVEC. Put plainly: CytoTox-ONE LDH release cytotoxicity assay on HUVEC. The following applies: 10μM peptide, 72 h. (In general: Release of lactate dehydrogenase indicates damage to the cell membrane.)
Data set [7] relates to LEC.
Data set [8] deals with MEC. Kind of data set: CytoTox-ONE LDH release cytotoxicity assay on MEC. Conditions: 72 h, complete media control = 100%; for LDH level, MEC: 10μM peptide; for LDH activity compared to the control, MEC: 100μM peptide.
In a further data set the test system is cell apoptosis. The following applies: cited from earlier work.
Data set [9] concerns LEC. Kind of data set: CytoTox-ONE LDH release cytotoxicity assay on LEC. The following applies: 72 h, complete media control = 100%.

As a reminder, the IC50 is the point on the concentration scale where inhibition reaches its midpoint. For the molecule LLRSSLILLQGSWF [SP5031], the IC50 in the data set with LEC [1] came to 25.1 µM; in the data set on LEC [2], 158 ± 122 µM; with HUVEC [3] it was 96.9 ± 34.3 µM; with LEC [4] it was 24.2 µM; with MEC [5], 83.4 ± 21.9 µM.

Consider LLRLLLLIESWLE [SP5030], for which the IC50 in the data set on MEC [5] amounted to 93.2 ± 42.3 µM. The “cytotoxic (LDH) activity, HUVEC” value in the data set on HUVEC [6] is given as “significant cytotoxic activity”.

In the case of LLRISLLLIESWLE [SP5033], the “LDH activity compared to the control, LEC” value with LEC [7] is “significant LDH activity”. Besides, the IC50 in the data set on MEC [5] was 81.1 ± 37.2 µM.

The molecule LMRKSQILISSWF [SP5028] gave a half-inhibitory concentration (IC50) with HUVEC [3] of 58.2 ± 35.2 µM. Besides, in the data set with MEC [8], the “LDH level, MEC” value was “more than 150%” and the “LDH activity compared to the control, MEC” value was “more than 200%”.

As for “LLRISLLLIQSWLE [tilted PRL peptide, reference compound]”, the cell apoptosis entry in the data set with cell apoptosis (ref Nguyen et al., 2006) is “led to cell apoptosis”.

Consider LLHISLLLIESRLE [SP5032], for which, in the data set with MEC [5], the IC50 was determined as 80.1 ± 47.9 µM. Further, in the data set on HUVEC [6], the “cytotoxic (LDH) activity, HUVEC” value was “significant cytotoxic activity”.

The molecule RLRLLTLQSWLL [SP5001] showed a half-maximal inhibitory concentration (IC50) in the data set on HUVEC [3] of 50.7 ± 31.8 µM. In addition, in the data set with MEC [8], the “LDH level, MEC” value was “more than 150%” and the “LDH activity compared to the control, MEC” value is recorded as “more than 200%”. In the data set with LEC [9], the “LDH activity compared to the control, LEC” value was “significant LDH activity”. Half-maximal inhibition with MEC [5] (IC50) required 52.4 ± 27.8 µM.

B1: PRL protein: prolactin (PRL) protein (protein, UniProt P01236 29-227, looked up)
Prolactin: LPICPGGAARCQVTLRDLFDRAVVLSHYIHNLSSEMFSEFDKRYTHGRGFITKAINSCHTSSLATPEDKEQAQQMNQKDFLSLIVSILRSWNEPLYHLVTEVRGMQEAPEAILSKAVEIEEQTKRLLEGMELIVSQVHPETKENEIYPVWSGLPSLQMADEESRLSAYYNLLHCLRRDSHKIDNYLKLLKCRIIHNNNC
On to B1, for which the “apoptosis in a prostate cancer model” value in the data set on cell apoptosis (prostate cancer model, ref Giuffrida et al., 2010) was “induced apoptosis”.
